# Assay outcomes as filed in PubChem BioAssay.
# NPY Y1 blocker: NPY-Y1 (human) receptor antagonism; HEK293-CNG Y1 cells, membrane potential fluorescence; NPY at EC95, then isoproterenol; inhibition, % at 3.6 µM; 1% of 200,000 active; AID 1040;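 active = inhibition above the campaign mean inhibition of all tested compounds plus 3 SD, cut at about 20% in these data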;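 note: 0% = DMSO wells given NPY plus isoproterenol and 100% = isoproterenol alone without NPY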
# Target sequence (P25929 whole entry, looked up): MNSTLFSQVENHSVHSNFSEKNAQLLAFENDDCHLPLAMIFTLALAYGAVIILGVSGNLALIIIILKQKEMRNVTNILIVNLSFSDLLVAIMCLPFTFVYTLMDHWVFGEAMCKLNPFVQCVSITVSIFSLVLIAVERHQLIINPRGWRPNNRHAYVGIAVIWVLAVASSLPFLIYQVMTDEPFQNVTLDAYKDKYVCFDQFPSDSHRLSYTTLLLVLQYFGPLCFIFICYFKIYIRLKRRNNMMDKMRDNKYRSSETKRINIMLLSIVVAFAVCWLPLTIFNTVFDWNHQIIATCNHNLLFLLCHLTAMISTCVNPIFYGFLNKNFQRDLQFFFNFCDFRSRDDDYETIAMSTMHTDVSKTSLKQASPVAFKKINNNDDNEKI
#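 System: HEK293 cells with Y1 receptor plus CNG channel / Probe or stimulus: NPY 25 nM then isoproterenol 1 µM plus Ro 20-1724 25 µM / Compound: one concentration, 3.6 µM, in 0.4% DMSO / Schedule: compound incubation 1 h at room temperature, readout 45 min post-stimulation / Measured by: membrane potential fluorescence / Read-out: % inhibition of NPY effect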
# Tb hexokinase: T. brucei hexokinase 1 inhibition; recombinant TbHK1, G6PDH-coupled NADH A340; inhibition, % at 10 µM; AID 1430; 0.11% of 220,000 active;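 active = inhibition of 50% or more in the single-dose primary screen; inactive = inhibition below 50%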
# NPY Y2 blocker: NPY-Y2 (human) receptor antagonism. P49146. NPY-Y2 expressing cells, antagonist mode. inhibition, % at 2.7 µM. 0.99% of 140,000 active. AID 793;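 note: 0% = vehicle with agonist challenge and 100% = reference antagonist with challenge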
# Target sequence (P49146 whole entry, looked up): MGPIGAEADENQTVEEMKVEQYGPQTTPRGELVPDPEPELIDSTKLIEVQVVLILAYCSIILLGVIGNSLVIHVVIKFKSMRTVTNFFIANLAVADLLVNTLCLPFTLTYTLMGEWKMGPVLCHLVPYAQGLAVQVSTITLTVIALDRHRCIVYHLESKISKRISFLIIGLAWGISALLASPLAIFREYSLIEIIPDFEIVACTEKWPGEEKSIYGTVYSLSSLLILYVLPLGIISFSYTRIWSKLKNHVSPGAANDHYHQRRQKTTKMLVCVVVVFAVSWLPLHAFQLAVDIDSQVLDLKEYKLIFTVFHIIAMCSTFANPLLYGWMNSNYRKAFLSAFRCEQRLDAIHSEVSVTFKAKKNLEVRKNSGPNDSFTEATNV
# m-calpain inh: calpain II (pig) inhibition; inhibition, % at 16 µM; 0.37% of 220,000 active; purified calpain II, fluorogenic peptide substrate, 30 min; AID 1236;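 active = inhibition above about 50%, limit read from the data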
# NPY2 pot ag: potentiates or activates human NPY-Y2 receptor; P49146; cells expressing NPY-Y2, potentiator/agonist read-out; activation, % at 3.6 µM; 0.45% of 220,000 active; in the data active = activation above about 27%;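 note: cells stimulated with NPY near EC25 plus isoproterenol at EC100; 0% = vehicle plus submaximal agonist and 100% = vehicle plus saturating agonist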
# NPY1 pot ag: potentiators or agonists of human neuropeptide Y receptor Y1. NPY-Y1 expressing cells, potentiator/agonist activation. 0.37% of 220,000 active. P25929. activation, % at 3.6 µM. AID 1304; in the data active = activation above about 33%, passing the limit was not always enough;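 note: cells stimulated with NPY at EC10 then isoproterenol at EC100; 0% = low agonist plus stimulus and 100% = saturating agonist plus stimulus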
# NPY-Y1 ant conf: confirmation of human neuropeptide Y receptor Y1 antagonists | shares compounds with NPY Y1 blocker | HEK293-CNG NPY-Y1, membrane potential fluorescence, cAMP; NPY challenge against isoproterenol-raised cAMP | inhibition, % at 3.6 µM | 21% of 1,200 active | AID 1254; in the data active = inhibition above about 20%;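 note: 0% = vehicle with agonist plus stimulus and 100% = stimulus alone without agonist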
# NPY2 antag ctr: antagonizes human NPY-Y2, counter-screen to NPY-Y1 antagonists; AID 1255; HEK293 NPY-Y2 CNG membrane potential fluorescence, antagonism; cells given NPY, then isoproterenol; 28% of 1,200 active; inhibition, % at 3.6 µM; shares compounds with NPY Y1 blocker;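 note: 0% = DMSO with agonist challenge and 100% = reference antagonist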
# NPY-Y2 confirm: human NPY-Y2 potentiation or agonism, confirmation; shares compounds with NPY2 pot ag; cell-based NPY-Y2 potentiator/agonist assay; activation, % at 3.6 µM; 20% of 450 active; in the data active = activation above about 33%
# NPY-Y1 counter: NPY-Y1 potentiation or agonism as NPY-Y2 counter-screen; shares compounds with NPY2 pot ag; Y1 HEK293-CNG cells, membrane potential fluorescence; activation, % at 3.6 µM; 20% of 450 active; AID 1651; in the data active = activation above about 45%;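 note: cells stimulated with submaximal NPY then isoproterenol with phosphodiesterase inhibitor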
# NPY-Y1 agonist 2: human NPY-Y1 agonism as NPY-Y2 potentiator counter-screen. shares compounds with NPY2 pot ag. HEK293 Y1-CNGC, membrane potential fluorescence. activation, % at 3.6 µM. 37% of 450 active. AID 1702;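 active = activation above the mean of DMSO-only control wells plus 3 SD, cut at about 18% in these data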;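 note: cells stimulated with 1 µM isoproterenol plus the PDE inhibitor Ro 20-1724; 0% = isoproterenol with DMSO and no NPY and 100% = 40 nM NPY; Y1 agonists lower the membrane potential dye signal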
# CNGC inh: cyclic nucleotide gated channel inhibition as counter-screen | HEK293-CNG parental, isoproterenol cAMP, membrane potential fluorescence | 32% of 450 active | shares compounds with NPY2 pot ag | inhibition, % at 3.6 µM;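 active = inhibition above the control-well mean plus 3 SD of those wells, cut at about 22% in these data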;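 note: 0% = DMSO with isoproterenol and 100% = DMSO without isoproterenol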
# NPY-Y2 ag 2: activates human NPY-Y2 receptor in potentiator counter-screen; shares compounds with NPY2 pot ag; HEK293 Y2/CNGC cells, membrane potential fluorescence, agonist mode; activation, % at 3.6 µM; 56% of 450 active;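 active = activation above the mean of solvent-only control wells plus 3 SD, cut at about 10% in these data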;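 note: cells stimulated by isoproterenol with no NPY added so direct agonism is tested; 0% = DMSO with isoproterenol alone and 100% = NPY at EC100 plus isoproterenol; agonism lowers probe fluorescence through less cAMP and CNG channel opening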
# * hit, by the source's call; i = inactive; x = no result given. Sampled rows, rich in hits. Any-hit rate of the full collection: about 2.3%. Cut-off read from the data, not from the text of the source, unless noted: active = inhibition above about 17%; inactive = the rest.
SMILES,NPY Y1 blocker,Tb hexokinase,NPY Y2 blocker,m-calpain inh,NPY2 pot ag,NPY1 pot ag,NPY-Y1 ant conf,NPY2 antag ctr,others
CCOC(=O)c1ccc(NS(C)(=O)=O)cc1,3.8,-4.8,6.3,-17.6,-11.2,-19.8,x,x,
CC(NC(=O)Nc1nnc(C(F)(F)F)s1)(C(F)(F)F)C(F)(F)F,42.5*,-2.3,11.4,36.4,57.6*,3.6,27.3*,7.4,NPY-Y2 confirm=8.1;NPY-Y1 counter=-17.2;NPY-Y1 agonist 2=-25.4;CNGC inh=-8.1;NPY-Y2 ag 2=-1.2
Nc1cc(=O)[nH]c(SCC(=O)NNC(=O)Cc2ccccc2)n1,16.1,1.6,x,-26.5,9.6,3.5,x,x,
COCC(=O)Nc1ccc(C(=O)Nc2ccccc2Cl)cc1,2.8,-1.6,x,-13.6,0.3,8.0,x,x,
CCCCn1c(SCC(=O)Nc2nccs2)nc2ccccc2c1=O,1.0,-7.2,1.1,23.8,7.5,11.4,x,x,
COc1ccccc1-c1cc(C(F)(F)F)nc(S(C)(=O)=O)n1,17.9,-19.1,7.8,-206.5,-32.9,-27.0,x,x,
O=c1[nH][nH]c(=S)n1-c1ccccc1C(F)(F)F,x,-6.0,x,-16.1,13.7,5.2,x,x,
Cc1cccc2nc(-c3cccnc3)c(NCCC(C)C)n12,21.8*,3.8,x,-430.8,-7.2,-0.1,14.3,10.4,
CCCCCC(O)(CCCCC)C(=O)NNc1ccccc1,25.2*,5.9,10.0,9.2,-1.8,9.4,11.3,4.8,
Fc1ccc(Nc2c3c(nc4ccccc24)CCC3)cc1,23.4*,-18.0,x,3.0,-25.7,-25.6,17.6,14.1,
O=C(O)CNc1ccc(S(=O)(=O)C(F)(F)F)cc1[N+](=O)[O-],x,-14.8,x,27.0,-2.5,6.3,x,x,
COC(=O)c1nnn(-c2nonc2N)c1CSc1nnc(N)s1,-8.1,-2.2,x,-15.2,5.8,2.2,x,x,
Cc1ccc(-c2ccc(C(=O)O)[nH]2)cc1,28.1*,-3.0,11.3,-5.5,-43.3,-39.2,7.3,7.6,
CCN(CC)CCn1c(SCC(=O)Nc2ccc(F)cc2)nc2c(sc3ccccc32)c1=O,34.6*,-13.2,x,-118.3,-24.7,-55.2,14.9,28.8*,
Cc1ccc(-n2c(C(C)C)nc3oc4ccccc4c(=O)c3c2=O)cc1,x,-8.0,x,-17.0,-17.6,2.3,x,x,
Nc1nc(SCc2ccc(Cl)c(Cl)c2)n[nH]1,-2.9,4.9,-2.6,-6.7,12.8,-0.4,x,x,
NS(=O)(=O)c1ccc(CCNC(=O)c2ccccc2[N+](=O)[O-])cc1,-1.6,3.7,3.1,14.2,-0.8,5.1,x,x,
Nc1ccn([C@@H]2O[C@H](CO)[C@@H](O)C2O)c(=O)n1 (some centres not stated),2.7,x,x,-11.7,8.8,-4.1,x,x,
CCN(CCCNC(=O)c1cn(CC)c2ccc(S(=O)(=O)N(C)C)cc2c1=O)c1cccc(C)c1,35.2*,-14.4,13.5,-11.1,-18.5,-17.7,56.7*,72.2*,
CCOC(=O)c1ccc(NC(=O)N2CCN(c3cccc(OC)c3)CC2)cc1,-4.4,0.0,x,31.1,17.2,0.3,x,x,
O=C(O)CCc1ccc(-c2ccc(Br)cc2)o1,23.3*,3.9,10.5,-7.5,-10.9,-29.8,11.5,13.2,
CCOC(=O)N1CCN(C(=O)CSCC(=O)Nc2nc(-c3ccc(-c4ccccc4)cc3)cs2)CC1,21.1*,-11.6,7.4,-30.1,33.5*,-44.4,13.7,8.0,NPY-Y2 confirm=-11.1;NPY-Y1 counter=-40.4;NPY-Y1 agonist 2=-31.9;CNGC inh=-10.8;NPY-Y2 ag 2=-1.2
C=CCc1ccccc1OCCSc1nc2ccc([N+](=O)[O-])cc2s1,20.9*,-2.1,10.6,26.3,-2.4,2.2,16.2,15.8,
COc1ccc(CN(C(=O)c2nsc(Cl)c2Cl)C(C(=O)NC2CCCCC2)c2ccc(OC)cc2)cc1 (configuration not stated),21.7*,2.9,16.8,3.5,-24.0,-23.5,20.0,16.3,
Cc1ccc(NC(=O)c2c(C)nn(-c3ccccc3)c2Cl)c(C)c1,9.3,2.1,1.3,12.3,-8.3,11.7,x,x,
SMILES,NPY Y1 blocker,Tb hexokinase,NPY Y2 blocker,m-calpain inh,NPY2 pot ag,NPY1 pot ag,NPY-Y1 ant conf,NPY2 antag ctr,others
CC(/C=C/c1ccc2c(c1)OCO2)=N\NC(=O)c1ccccc1,23.9*,-36.9,x,-14.8,4.4,-15.3,1.4,4.8,
O=C(COc1ccc(Cl)cc1)N(Cc1ccccc1)c1nc(-c2ccccc2)cs1,-6.7,-5.3,0.3,-10.8,-1.9,10.4,x,x,
CN1CCN(CCCNC(=O)c2ccc(CSCc3cccc(Cl)c3)o2)CC1,0.0,-5.4,1.9,1.0,1.3,-6.4,x,x,
CN(Cc1ccccc1)CC(O)COc1ccc(CNCCc2cccnc2)cc1 (configuration not stated),13.8,1.1,x,17.1,-7.3,-7.9,x,x,
CC(=O)Nc1ccc(OS(=O)(=O)c2ccc([N+](=O)[O-])cc2)cc1,1.8,-1.9,x,-30.3,3.3,-3.5,x,x,
CC(C)(C)NCc1cc(Cl)ccc1OCc1ccccc1F,24.0*,8.1,x,-10.6,31.5*,27.0,17.3,9.2,NPY-Y2 confirm=-4.0;NPY-Y1 counter=-38.2;NPY-Y1 agonist 2=-26.7;CNGC inh=-14.8;NPY-Y2 ag 2=-13.2
Cc1ccc(-n2ncc(C(=O)Nc3cc(Cl)cc(Cl)c3)c2C2CCNCC2)cc1C,33.5*,11.2,x,5.1,50.8*,20.7,16.2,10.8,NPY-Y2 confirm=48.3*;NPY-Y1 counter=61.6*;NPY-Y1 agonist 2=12.2;CNGC inh=26.4*;NPY-Y2 ag 2=31.2*
N#Cc1c(N2CCN(C(=O)c3ccccc3Cl)CC2)nc(-c2ccccc2)c2c1CCCC2,5.6,-9.7,6.7,-167.2,0.9,4.8,x,x,
COc1nc(OC)nc(N2CCC(C(=O)Nc3cccc4ccccc34)CC2)n1,35.0*,-0.4,10.6,-24.2,-9.5,-35.0,12.6,13.8,
COc1cccc2sc(Nc3nc(-c4cc5ccccc5oc4=O)cs3)nc12,2.2,-4.5,3.1,-129.0,-8.4,-13.9,x,x,
CCOC(=O)Nc1nc(-c2ccccc2)c(C(=O)c2ccccc2)s1,35.9*,-8.0,16.2,6.8,-18.1,-19.9,5.5,21.2*,
